Measurements as given in ChEMBL document CHEMBL3352430, “4-Aminopyridyl-based CYP51 inhibitors as anti-Trypanosoma cruzi drug leads with improved pharmacokinetic profile and in vivo potency” (J Med Chem, 2014).

Key:
[1] = AUClast in mouse at 50 mg/kg, po in 20% HP-beta-CD; type: ADME, organism-based, Plasma; parameters: time 0 - last, dose 50 mg/kg, route oral; conditions: plasma
How it was run: (§1)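 Female Swiss Webster mice, 8 weeks old, given one oral gavage dose of 50 mg/kg as a 10 mg/mL preparation in the named vehicle (20% HPβCD suspension or 20% Kolliphor). Plasma sampled at about 0.25, 0.5, 1, 2, 4, 6, 8, 12 and 24 h, n = 3 per time point. Protein precipitated with 5 volumes acetonitrile, filtered, then LC-MS/MS. Values are averages of three mice.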

[2] = Tmax in mouse at 50 mg/kg, po in 20% Kolliphor; type: ADME, organism-based; parameters: dose 50 mg/kg, route oral; conditions: in vivo; how it was run: as §1
[3] = system: Liver; test: Drug uptake in mouse liver at 50 mg/kg, po in 20% Kolliphor measured at 8 hrs post dose; type: ADME, organism-based; parameters: dose 50 mg/kg, route oral; conditions: in vivo
How it was run: (§2)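 Female Swiss Webster mice, 8 weeks old, given a single 50 mg/kg oral gavage dose in 20% HPβCD or 20% Kolliphor. Tissues taken from three mice at 2 and 8 h post dose. Homogenized by probe sonication in PBS (1:4 w/v), protein precipitated with acetonitrile, and compound measured by LC-MS/MS in μM.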

[4] = system: Brain; test: Drug uptake in mouse brain at 50 mg/kg, po in 20% HP-beta-CD measured at 8 hrs post dose; type: ADME, organism-based; parameters: dose 50 mg/kg, route oral; conditions: in vivo; how it was run: as §2
[5] = system: Lung; test: Drug uptake in mouse lung at 50 mg/kg, po in 20% HP-beta-CD measured at 8 hrs post dose; type: ADME, organism-based; parameters: dose 50 mg/kg, route oral; conditions: in vivo; how it was run: as §2
[6] = system: C2C12; test: Cytotoxicity against mouse C2C12 cells up to 10 uM; type: cell-based
How it was run: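 Mouse C2C12 myoblasts infected with T. cruzi CA-I/72, then exposed at 24 h postinfection to compound at 10 μM down to 5 pM in 5-fold steps for 72 h at 37 °C. Cells fixed in paraformaldehyde, stained with DAPI and scored by automated imaging. Triplicate wells; uninfected and infected untreated wells as controls.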

[7] = Drug uptake in mouse skeletal muscle at 50 mg/kg, po in 20% Kolliphor measured at 8 hrs post dose; type: ADME, organism-based, Muscle tissue; parameters: dose 50 mg/kg, route oral; conditions: in vivo; how it was run: as §2
[8] = system: Brain; test: Drug uptake in mouse brain at 50 mg/kg, po in 20% Kolliphor measured at 8 hrs post dose; type: ADME, organism-based; parameters: dose 50 mg/kg, route oral; conditions: in vivo; how it was run: as §2
[9] = Clearance in mouse at 50 mg/kg, po in 20% HP-beta-CD; type: ADME, organism-based; parameters: dose 50 mg/kg, route oral; conditions: in vivo; how it was run: as §1
[10] = Clearance in mouse at 50 mg/kg, po in 20% Kolliphor; type: ADME, organism-based; parameters: dose 50 mg/kg, route oral; conditions: in vivo; how it was run: as §1
[11] = system: Liver; test: Drug uptake in mouse liver at 50 mg/kg, po in 20% HP-beta-CD measured at 8 hrs post dose; type: ADME, organism-based; parameters: dose 50 mg/kg, route oral; conditions: in vivo; how it was run: as §2
[12] = system: Hepatocyte; test: Cytotoxicity against mouse hepatocytes assessed as growth inhibition after 72 hrs by Cell Titer Glo assay
[13] = system: Heart; test: Drug uptake in mouse heart at 50 mg/kg, po in 20% Kolliphor measured at 8 hrs post dose; type: ADME, organism-based; parameters: dose 50 mg/kg, route oral; conditions: in vivo; how it was run: as §2
[14] = Half life in mouse at 50 mg/kg, po in 20% Kolliphor; type: ADME, organism-based; parameters: dose 50 mg/kg, route oral; conditions: in vivo; how it was run: as §1
[15] = Drug uptake in mouse fat at 50 mg/kg, po in 20% Kolliphor measured at 8 hrs post dose; type: ADME, organism-based, Adipose tissue; parameters: dose 50 mg/kg, route oral; conditions: in vivo; how it was run: as §2
[16] = system: Intestine; test: Drug uptake in mouse intestine at 50 mg/kg, po in 20% Kolliphor measured at 8 hrs post dose; type: ADME, organism-based; parameters: dose 50 mg/kg, route oral; conditions: in vivo; how it was run: as §2
[17] = system: Lung; test: Drug uptake in mouse lung at 50 mg/kg, po in 20% Kolliphor measured at 8 hrs post dose; type: ADME, organism-based; parameters: dose 50 mg/kg, route oral; conditions: in vivo; how it was run: as §2
[18] = Drug uptake in mouse skeletal muscle at 50 mg/kg, po in 20% HP-beta-CD measured at 8 hrs post dose; type: ADME, organism-based, Muscle tissue; parameters: dose 50 mg/kg, route oral; conditions: in vivo; how it was run: as §2
[19] = system: Trypanosoma cruzi; test: Antitrypanosomal activity against Trypanosoma cruzi Y luc infected in mouse assessed as inhibition of parasitemia at 50 mg/kg, po bid in 20% Kolliphor administered for 4 consecutive days starting on day 3 of infection measured on day 7 post infection relative to vehicle-treated control; type: functional
How it was run: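 Female Swiss Webster mice, 8 weeks old, infected ip with 10^5 T. cruzi Y luc trypomastigotes. Only mice with detectable luminescence on day 3 were treated. Compound given by oral gavage bid for four days, as a suspension in 20% HPβCD or a solution in 20% Kolliphor, five mice per group. Vehicle group and benznidazole 50 mg/kg served as controls. On day 7, mice were injected ip with 150 mg/kg d-luciferin and imaged after 5 min under isoflurane. Percent inhibition calculated against untreated mice; two-tailed paired t test.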

[20] = Drug uptake in mouse fat at 50 mg/kg, po in 20% HP-beta-CD measured at 8 hrs post dose; type: ADME, organism-based, Adipose tissue; parameters: dose 50 mg/kg, route oral; conditions: in vivo; how it was run: as §2
[21] = Tmax in mouse at 50 mg/kg, po in 20% HP-beta-CD; type: ADME, organism-based; parameters: dose 50 mg/kg, route oral; conditions: in vivo; how it was run: as §1
[22] = Cmax in mouse at 50 mg/kg, po in 20% HP-beta-CD; type: ADME, organism-based; parameters: dose 50 mg/kg, route oral; conditions: in vivo; how it was run: as §1
[23] = system: Intestine; test: Drug uptake in mouse intestine at 50 mg/kg, po in 20% HP-beta-CD measured at 8 hrs post dose; type: ADME, organism-based; parameters: dose 50 mg/kg, route oral; conditions: in vivo; how it was run: as §2
[24] = AUClast in mouse at 50 mg/kg, po in 20% Kolliphor; type: ADME, organism-based; parameters: time 0 - last, dose 50 mg/kg, route oral; conditions: plasma; how it was run: as §1
[25] = system: Heart; test: Drug uptake in mouse heart at 50 mg/kg, po in 20% HP-beta-CD measured at 8 hrs post dose; type: ADME, organism-based; parameters: dose 50 mg/kg, route oral; conditions: in vivo; how it was run: as §2
[26] = Half life in mouse at 50 mg/kg, po in 20% HP-beta-CD; type: ADME, organism-based; parameters: dose 50 mg/kg, route oral; conditions: in vivo; how it was run: as §1
[27] = Cmax in mouse at 50 mg/kg, po in 20% Kolliphor; type: ADME, organism-based; parameters: dose 50 mg/kg, route oral; conditions: in vivo; how it was run: as §1
[28] = system: Brain; test: Drug uptake in mouse brain at 50 mg/kg, po in 20% Kolliphor measured at 2 hrs post dose; type: ADME, organism-based; parameters: dose 50 mg/kg, route oral; conditions: in vivo; how it was run: as §2
[29] = system: Cardiomyocyte; test: Cytotoxicity against mouse cardiomyocytes assessed as growth inhibition after 72 hrs by Cell Titer Glo assay

O=C(N[C@H](Cc1c[nH]c2ccccc12)C(=O)Nc1ccncc1)c1ccc(N2CCN(c3ccc(F)c(F)c3)CC2)cc1F
AUC(0-t) [1]: 2.37 µM·h
Tmax [2]: 4 h
Drug uptake [3]: Active
Drug uptake [4]: Active
Drug uptake [5]: Active
Activity [6]: Non-toxic
Drug uptake [7]: Active
Drug uptake [8]: Active
CL/F [9]: 562 mL/min/kg
CL/F [10]: 83.5 mL/min/kg
Drug uptake [11]: Active
EC50 [12]: > 90 µM
Drug uptake [13]: Active
half-life [14]: 273 min
Drug uptake [15]: Active
Drug uptake [16]: Active
Drug uptake [17]: Active
Drug uptake [18]: Active
inhibition in vivo at 50 mg/kg [19]: 98.6%
Drug uptake [20]: Active
Tmax [21]: 2.67 h
Cmax [22]: 640 nM
Drug uptake [23]: Active
AUC(0-t) [24]: 17.7 µM·h
Drug uptake [25]: Active
half-life [26]: 87 min
Cmax [27]: 2080 nM
Drug uptake [28]: Active
EC50 [29]: > 90 µM
